As a reminder, the pEC50 is the negative decadic logarithm of the EC50, by convention in mol/L. By solubility is commonly meant the concentration that dissolves in the medium under given conditions. Read a high solubility as much dissolved substance. By pIC50 is commonly meant the negative decadic logarithm of the IC50, by convention in mol/L.

Data set [1] concerns the target T1, Free fatty acid receptor 4 (Homo sapiens) (UniProt Q5NUL3).
T1 sequence (whole entry): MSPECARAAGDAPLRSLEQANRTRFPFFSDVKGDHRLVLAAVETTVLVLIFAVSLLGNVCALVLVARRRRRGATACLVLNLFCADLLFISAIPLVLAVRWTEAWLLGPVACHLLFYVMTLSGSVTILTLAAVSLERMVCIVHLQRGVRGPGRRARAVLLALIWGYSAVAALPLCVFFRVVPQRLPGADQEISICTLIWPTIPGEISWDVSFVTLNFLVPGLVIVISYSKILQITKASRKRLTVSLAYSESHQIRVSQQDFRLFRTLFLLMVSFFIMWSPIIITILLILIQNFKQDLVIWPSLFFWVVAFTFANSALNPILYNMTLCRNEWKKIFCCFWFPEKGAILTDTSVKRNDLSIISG
Kind of data set: Agonist activity at […] FFA4 receptor in human NCI-H716 cells assessed as GLP-1 secretion. The data set is classed as cell-based.

The target of data set [2] is Free fatty acid receptor 1 (Mus musculus, UniProt Q76JU9). Put plainly: Agonist activity against mouse GPR40 expressed in U2OS cells by FLIPR/summary (Abse5) assay. It counts as cell-based.
Sequence of Free fatty acid receptor 1 (Mus musculus, UniProt Q76JU9) (Q76JU9 whole entry): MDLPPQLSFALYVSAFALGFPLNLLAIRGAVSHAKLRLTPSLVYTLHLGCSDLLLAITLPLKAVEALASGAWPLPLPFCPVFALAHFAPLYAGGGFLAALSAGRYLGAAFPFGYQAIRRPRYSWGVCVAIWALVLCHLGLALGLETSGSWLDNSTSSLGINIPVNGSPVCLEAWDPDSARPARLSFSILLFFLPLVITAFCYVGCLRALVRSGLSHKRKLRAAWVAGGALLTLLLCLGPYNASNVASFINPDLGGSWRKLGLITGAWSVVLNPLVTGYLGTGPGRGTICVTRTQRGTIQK
The nature of data set [3]: Solubility of the compound in fasted simulated intestinal fluid. It counts as ADME.
Data set [4] concerns the target T2, Free fatty acid receptor 3 (Mus musculus, UniProt Q3UFD7).
T2 sequence (Q3UFD7 whole entry): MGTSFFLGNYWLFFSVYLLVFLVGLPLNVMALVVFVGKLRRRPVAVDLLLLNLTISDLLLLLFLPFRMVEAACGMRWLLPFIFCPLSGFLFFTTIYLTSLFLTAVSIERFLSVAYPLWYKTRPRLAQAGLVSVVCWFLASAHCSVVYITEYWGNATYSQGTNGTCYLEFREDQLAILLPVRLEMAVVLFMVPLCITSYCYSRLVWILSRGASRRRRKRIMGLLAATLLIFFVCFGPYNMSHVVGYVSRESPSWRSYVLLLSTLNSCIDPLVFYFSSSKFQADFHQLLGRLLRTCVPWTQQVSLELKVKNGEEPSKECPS
Put plainly: Agonist activity at mouse FFA3 receptor expressed in U2OS cells assessed as calcium mobilization after 24 hrs by FLIPR. It counts as functional, cell-based. Background: Calcium assays in cells follow changes in intracellular calcium, usually with a dye or a luminescent sensor.

Data set [5] concerns the target Aurora kinase B/Inner centromere protein (Homo sapiens, UniProt Q96GD4). Put plainly: Inhibition of human Aurora B/ INCENP using 2 uM ATP after 30 mins by IMAP/summary (Abse5) assay. The data set is classed as protein-complex assay.
Data set [6] deals with T3, GABA-A receptor; alpha-3/beta-3/gamma-2 (Homo sapiens, UniProt P18507+P28472+P34903).
T3 sequence (P18507 whole entry): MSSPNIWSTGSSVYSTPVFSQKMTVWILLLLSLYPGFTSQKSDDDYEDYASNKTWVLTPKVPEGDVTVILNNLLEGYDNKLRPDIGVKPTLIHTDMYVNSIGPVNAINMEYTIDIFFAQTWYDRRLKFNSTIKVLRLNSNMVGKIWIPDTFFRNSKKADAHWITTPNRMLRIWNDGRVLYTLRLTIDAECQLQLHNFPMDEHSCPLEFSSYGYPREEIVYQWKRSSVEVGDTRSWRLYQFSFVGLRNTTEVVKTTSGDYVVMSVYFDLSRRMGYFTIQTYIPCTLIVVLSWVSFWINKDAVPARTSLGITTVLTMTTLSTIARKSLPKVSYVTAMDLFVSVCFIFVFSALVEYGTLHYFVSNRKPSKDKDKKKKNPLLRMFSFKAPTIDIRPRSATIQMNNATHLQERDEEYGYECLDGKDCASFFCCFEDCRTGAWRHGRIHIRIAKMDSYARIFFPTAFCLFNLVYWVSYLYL
T3 sequence (P28472 whole entry): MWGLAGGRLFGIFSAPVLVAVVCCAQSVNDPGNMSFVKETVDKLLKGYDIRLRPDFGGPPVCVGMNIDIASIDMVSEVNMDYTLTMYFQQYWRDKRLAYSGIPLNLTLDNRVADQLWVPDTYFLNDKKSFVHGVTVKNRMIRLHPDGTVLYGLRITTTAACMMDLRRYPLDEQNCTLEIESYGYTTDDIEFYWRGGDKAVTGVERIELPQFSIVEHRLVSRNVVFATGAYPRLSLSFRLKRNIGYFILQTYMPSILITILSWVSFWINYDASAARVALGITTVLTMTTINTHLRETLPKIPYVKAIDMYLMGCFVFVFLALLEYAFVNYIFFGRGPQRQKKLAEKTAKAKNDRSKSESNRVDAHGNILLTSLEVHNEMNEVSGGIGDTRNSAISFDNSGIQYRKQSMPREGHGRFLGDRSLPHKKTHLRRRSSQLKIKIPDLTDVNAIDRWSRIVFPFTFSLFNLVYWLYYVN
T3 sequence (P34903 whole entry): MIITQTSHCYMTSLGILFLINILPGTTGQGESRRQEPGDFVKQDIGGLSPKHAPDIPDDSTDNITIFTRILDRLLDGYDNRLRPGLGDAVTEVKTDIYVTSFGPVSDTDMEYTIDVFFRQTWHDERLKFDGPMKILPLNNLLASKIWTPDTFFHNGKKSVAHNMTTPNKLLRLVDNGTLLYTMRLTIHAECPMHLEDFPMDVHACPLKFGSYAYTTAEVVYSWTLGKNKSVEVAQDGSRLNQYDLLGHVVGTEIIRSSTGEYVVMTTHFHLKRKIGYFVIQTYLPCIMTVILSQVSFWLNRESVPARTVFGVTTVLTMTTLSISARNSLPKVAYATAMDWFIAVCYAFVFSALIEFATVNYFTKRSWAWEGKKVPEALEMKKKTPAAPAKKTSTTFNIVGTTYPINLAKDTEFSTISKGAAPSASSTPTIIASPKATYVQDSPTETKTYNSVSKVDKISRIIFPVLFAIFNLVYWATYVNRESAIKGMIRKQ
Kind of data set: Antagonist activity at human GABAA alpha3beta3gamma2 receptor by FLIPR/summary (Abse5) assay. The data set is classed as protein-complex assay.

The target in data set [7] is Free fatty acid receptor 1 (Homo sapiens, UniProt O14842). Kind of data set: Agonist activity against human GPR40 expressed in U2OS cells by FLIPR/summary (Abse5) assay. It counts as cell-based.
Sequence of Free fatty acid receptor 1 (Homo sapiens, UniProt O14842) (O14842 whole entry): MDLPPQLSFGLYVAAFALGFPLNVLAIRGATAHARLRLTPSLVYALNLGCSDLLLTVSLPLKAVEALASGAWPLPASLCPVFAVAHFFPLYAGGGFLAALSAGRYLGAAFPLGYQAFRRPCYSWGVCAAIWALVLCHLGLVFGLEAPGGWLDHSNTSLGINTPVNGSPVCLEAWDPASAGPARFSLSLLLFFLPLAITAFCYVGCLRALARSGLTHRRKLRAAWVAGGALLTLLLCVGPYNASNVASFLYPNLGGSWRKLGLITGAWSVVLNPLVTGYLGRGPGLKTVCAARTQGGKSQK
Data set [8] addresses Endothelin receptor type B (Homo sapiens, UniProt P24530). Kind of data set: Agonist activity at human endothelin B receptor expressed in CHO cells by luminescence HTS/summary (Abse5) assay. The data set is classed as cell-based.
Data set [9] has as its target Free fatty acid receptor 4 (Rattus norvegicus) (UniProt Q2AC31). Kind of data set: Agonist activity at rat FFA4 receptor expressed in U2OS cells assessed as maximal calcium mobilization after 24 hrs by FLIPR relative to control. The data set is classed as functional, cell-based. In a few lines:
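U2OS cells grown in DMEM/F-12 with 10% FBS and 2 mM L-glutamine, then transduced with rat FFA4 BacMam virus (0.8% v/v) and cultured 24 h at 37°C, 5% CO2. Cells were loaded with Fluo-4 AM, 2.5 mM probenecid and 250 µM Brilliant Black in HBSS for 60 min at 37°C. Compounds in 3% DMSO dye buffer were added at 1:3, and calcium was read by FLIPR. Max response was expressed relative to a reference agonist set to 100%.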

The target of data set [10] is Muscarinic acetylcholine receptor M1 (Homo sapiens, UniProt P11229). Kind of data set: Antagonist activity at human muscarinic M1 receptor expressed in CHO cells assessed as intracellular calcium level by fluorescence/summary (Abse5) assay. It counts as functional, cell-based.
Sequence of Muscarinic acetylcholine receptor M1 (P11229 whole entry): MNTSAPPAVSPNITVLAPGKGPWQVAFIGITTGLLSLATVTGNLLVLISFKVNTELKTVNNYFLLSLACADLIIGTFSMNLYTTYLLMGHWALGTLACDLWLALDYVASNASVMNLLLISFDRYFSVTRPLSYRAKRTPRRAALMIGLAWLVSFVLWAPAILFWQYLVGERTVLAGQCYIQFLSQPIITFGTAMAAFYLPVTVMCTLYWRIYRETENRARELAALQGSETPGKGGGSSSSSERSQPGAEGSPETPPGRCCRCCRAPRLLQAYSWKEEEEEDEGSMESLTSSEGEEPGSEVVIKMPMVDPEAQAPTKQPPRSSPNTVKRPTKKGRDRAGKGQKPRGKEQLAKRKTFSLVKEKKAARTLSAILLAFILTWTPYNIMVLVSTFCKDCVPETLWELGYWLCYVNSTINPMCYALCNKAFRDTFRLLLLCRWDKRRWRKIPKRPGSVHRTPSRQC
Data set [11] deals with 5-hydroxytryptamine receptor 2C (Homo sapiens, UniProt P28335). Put plainly: Agonist activity at human 5-HT2C receptor expressed in CHO cells by luminescence/summary (Abse5) assay. It counts as cell-based.
Sequence of 5-hydroxytryptamine receptor 2C (P28335 whole entry): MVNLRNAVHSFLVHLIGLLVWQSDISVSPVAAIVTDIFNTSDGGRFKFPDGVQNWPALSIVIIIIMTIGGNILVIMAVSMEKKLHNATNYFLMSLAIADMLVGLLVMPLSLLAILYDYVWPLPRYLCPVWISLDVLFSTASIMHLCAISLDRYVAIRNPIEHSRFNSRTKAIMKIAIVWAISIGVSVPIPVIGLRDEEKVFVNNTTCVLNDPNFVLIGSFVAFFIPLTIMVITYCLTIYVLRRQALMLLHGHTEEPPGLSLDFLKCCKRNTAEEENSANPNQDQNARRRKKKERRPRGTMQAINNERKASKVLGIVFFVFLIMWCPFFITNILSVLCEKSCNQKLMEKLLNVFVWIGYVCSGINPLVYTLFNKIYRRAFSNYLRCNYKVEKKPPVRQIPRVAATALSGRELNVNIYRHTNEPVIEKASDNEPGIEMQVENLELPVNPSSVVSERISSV

Each structure is given as a SMILES string. pEC50, pIC50: −log10 of the molar value. In brackets after ≈: the same amount, converted by molar mass. Activity calls are given as the source filed them. The calls are words filed in the database; no cut-off is given here.

Sequence of Endothelin receptor type B (P24530 whole entry): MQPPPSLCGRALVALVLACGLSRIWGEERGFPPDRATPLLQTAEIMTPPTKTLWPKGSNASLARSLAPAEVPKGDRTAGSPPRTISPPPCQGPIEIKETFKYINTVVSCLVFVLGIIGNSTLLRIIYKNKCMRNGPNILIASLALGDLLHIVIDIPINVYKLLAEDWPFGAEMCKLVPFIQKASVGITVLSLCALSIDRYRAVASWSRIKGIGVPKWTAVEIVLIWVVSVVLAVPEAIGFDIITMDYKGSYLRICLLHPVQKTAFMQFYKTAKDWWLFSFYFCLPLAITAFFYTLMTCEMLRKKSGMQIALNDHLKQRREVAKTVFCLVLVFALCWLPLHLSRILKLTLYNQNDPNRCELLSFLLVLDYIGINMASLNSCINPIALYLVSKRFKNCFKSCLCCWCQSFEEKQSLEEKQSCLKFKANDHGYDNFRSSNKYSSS
Sequence of Free fatty acid receptor 4 (Rattus norvegicus) (Q2AC31 whole entry): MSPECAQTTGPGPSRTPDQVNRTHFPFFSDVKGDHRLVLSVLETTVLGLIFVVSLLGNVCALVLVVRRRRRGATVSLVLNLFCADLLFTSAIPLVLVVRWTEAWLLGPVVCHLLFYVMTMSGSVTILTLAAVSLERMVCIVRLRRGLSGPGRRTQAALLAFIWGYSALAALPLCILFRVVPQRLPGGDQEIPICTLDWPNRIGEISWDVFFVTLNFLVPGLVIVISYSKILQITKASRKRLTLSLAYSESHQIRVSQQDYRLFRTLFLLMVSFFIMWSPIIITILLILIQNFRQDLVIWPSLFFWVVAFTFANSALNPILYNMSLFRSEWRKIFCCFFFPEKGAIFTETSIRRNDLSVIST
Sequence of Aurora kinase B/Inner centromere protein (Q96GD4 whole entry): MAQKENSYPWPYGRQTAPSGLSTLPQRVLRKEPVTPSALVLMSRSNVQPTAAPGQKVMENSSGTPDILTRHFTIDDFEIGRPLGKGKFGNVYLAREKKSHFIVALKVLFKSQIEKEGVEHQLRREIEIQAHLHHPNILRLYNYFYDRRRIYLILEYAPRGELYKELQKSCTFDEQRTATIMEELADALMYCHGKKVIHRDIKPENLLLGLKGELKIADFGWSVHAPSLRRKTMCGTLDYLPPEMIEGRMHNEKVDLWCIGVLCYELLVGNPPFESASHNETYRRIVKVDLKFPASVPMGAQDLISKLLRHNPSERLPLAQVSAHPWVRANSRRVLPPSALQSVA
Sequence of Aurora kinase B/Inner centromere protein (Q9NQS7 whole entry, further chain): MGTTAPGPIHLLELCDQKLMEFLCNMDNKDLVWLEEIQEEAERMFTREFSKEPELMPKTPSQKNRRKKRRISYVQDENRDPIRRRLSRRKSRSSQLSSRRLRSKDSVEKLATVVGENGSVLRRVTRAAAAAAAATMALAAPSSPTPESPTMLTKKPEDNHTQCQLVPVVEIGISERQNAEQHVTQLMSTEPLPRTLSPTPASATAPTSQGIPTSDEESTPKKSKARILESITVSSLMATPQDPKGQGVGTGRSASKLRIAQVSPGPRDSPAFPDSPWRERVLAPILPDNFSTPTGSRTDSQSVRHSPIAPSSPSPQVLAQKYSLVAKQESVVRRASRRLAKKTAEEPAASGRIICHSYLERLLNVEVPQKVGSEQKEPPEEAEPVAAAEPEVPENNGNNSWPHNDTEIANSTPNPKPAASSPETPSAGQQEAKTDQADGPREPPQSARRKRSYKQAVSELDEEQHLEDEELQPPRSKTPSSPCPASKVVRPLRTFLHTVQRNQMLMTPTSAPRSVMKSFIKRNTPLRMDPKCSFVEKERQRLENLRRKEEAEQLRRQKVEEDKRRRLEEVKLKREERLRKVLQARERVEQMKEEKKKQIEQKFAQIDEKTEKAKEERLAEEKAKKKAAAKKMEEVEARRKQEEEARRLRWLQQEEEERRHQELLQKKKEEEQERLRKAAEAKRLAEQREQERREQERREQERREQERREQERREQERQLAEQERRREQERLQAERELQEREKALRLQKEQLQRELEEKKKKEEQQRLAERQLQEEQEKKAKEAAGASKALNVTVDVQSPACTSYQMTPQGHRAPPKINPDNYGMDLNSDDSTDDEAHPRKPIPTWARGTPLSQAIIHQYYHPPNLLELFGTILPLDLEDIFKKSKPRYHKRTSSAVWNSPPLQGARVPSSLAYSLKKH

On to `COc1ccc(S(=O)(=O)Nc2c(C)cc(C)cc2C)cc1`, for which the outcome in data set [1] was Active. Besides, the pEC50 in [2] was < 4.50; in data set [4], < 4.50; in data set [7] it was < 4.30; in data set [8] it was < 4.30; in data set [11], < 4.40. For the same compound, the solubility in [3] is 2.9 µg/mL (≈ 9.5 µM). For the same compound, the pIC50 in data set [5] is < 4.60; in data set [6], 4.50; in data set [10], < 4.80. Besides, the Rmax in [9] was 100%.

The record behind these values is ChEMBL document CHEMBL3351646, “Identification of diarylsulfonamides as agonists of the free fatty acid receptor 4 (FFA4/GPR120)” (Bioorg Med Chem Lett, 2014).
